According to ChEMBL document CHEMBL4689842, “EUbOPEN Chemogenomics Library wave 1” (2021):

Tested on: Fibroblast
Assay: Multiplex assay against human fibroblast
Assay type: toxicity, cell-based
Procedure, shortened: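 Hoechst33342, BioTracker Green Microtubule Cytoskeleton Dye, MitoTracker Red and Annexin V Alexa Fluor 680 were added to live cells at seeding, and imaging on a CQ1 microscope at 37°C and 5% CO2 followed compound addition. Gating by CellPathfinder machine learning separated cells into Hoechst high-intensity objects or normal cells, then normal cells into healthy, pyknosed or fragmented nuclei, then pyknosed cells into mitotic or apoptotic. Per cents of healthy-nucleus cells are reported for the tubulin, mitochondrial-mass and membrane-permeability phenotypes.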

[1] = 12 h, 1 µM, compound concentration 1 uM, replicate 1
[2] = 12 h, 1 µM, compound concentration 1 uM, replicate 2
[3] = 12 h, 10 µM, compound concentration 10 uM, replicate 1
[4] = 12 h, 10 µM, compound concentration 10 uM, replicate 2
[5] = 24 h, 1 µM, compound concentration 1 uM, replicate 1
[6] = 24 h, 1 µM, compound concentration 1 uM, replicate 2
[7] = 24 h, 10 µM, compound concentration 10 uM, replicate 1
[8] = 24 h, 10 µM, compound concentration 10 uM, replicate 2

In the case of `COc1cc2ncnc(Nc3ccc(F)c(Cl)c3)c2cc1NC(=O)/C=C/CN1CCCCC1` [DACOMITINIB ANHYDROUS], the “Population Apoptotic (%)” value [1] is reported as 72%, the “Population Fragmented Nuclei (%)” value [1] is reported as 33% and the “Population Healthy Nuclei (%)” value [1] is reported as 52%. For the same compound, the “Population Hoechst High Intensity Objects (%)” value [1] was 17%, the “Population Membrane Permeable-Phenotype (%)” value [1] was 6% and the “Population Mitochondria Different-Phenotype (%)” value [1] was 8%. The “Population Mitotic Cells (%)” value [1] was 27%, the “Population Normal (%)” value [1] was 82% and the “Population Pyknosed Nuclei (%)” value [1] was 14%. The “Population Tubulin-Different-Phenotype (%)” value [1] was 46%, the “Total Cell Count” value [1] was 248 and the “Population Apoptotic (%)” value [2] was 66%. The “Population Fragmented Nuclei (%)” value [2] was 56%, the “Population Healthy Nuclei (%)” value [2] was 36% and the “Population Hoechst High Intensity Objects (%)” value [2] was 57%. For the same compound, the “Population Membrane Permeable-Phenotype (%)” value [2] was 12%, the “Population Mitochondria Different-Phenotype (%)” value [2] was 25% and the “Population Mitotic Cells (%)” value [2] was 33%. For the same compound, the “Population Normal (%)” value [2] was 42%, the “Population Pyknosed Nuclei (%)” value [2] was 6% and the “Population Tubulin-Different-Phenotype (%)” value [2] was 25%. The “Total Cell Count” value [2] was 103, the “Population Apoptotic (%)” value [3] was 58% and the “Population Fragmented Nuclei (%)” value [3] was 30%. The “Population Healthy Nuclei (%)” value [3] was 53%, the “Population Hoechst High Intensity Objects (%)” value [3] was 14% and the “Population Membrane Permeable-Phenotype (%)” value [3] was 7%. For the same compound, the “Population Mitochondria Different-Phenotype (%)” value [3] was 3%, the “Population Mitotic Cells (%)” value [3] was 41% and the “Population Normal (%)” value [3] was 85%. The “Population Pyknosed Nuclei (%)” value [3] was 15%, the “Population Tubulin-Different-Phenotype (%)” value [3] was 7% and the “Total Cell Count” value [3] was 214. The “Population Apoptotic (%)” value [4] was 28%, the “Population Fragmented Nuclei (%)” value [4] was 47% and the “Population Healthy Nuclei (%)” value [4] was 40%. The “Population Hoechst High Intensity Objects (%)” value [4] was 35%, the “Population Membrane Permeable-Phenotype (%)” value [4] was 20% and the “Population Mitochondria Different-Phenotype (%)” value [4] was 16%. The “Population Mitotic Cells (%)” value [4] was 71%, the “Population Normal (%)” value [4] was 64% and the “Population Pyknosed Nuclei (%)” value [4] was 11%. For the same compound, the “Population Tubulin-Different-Phenotype (%)” value [4] was 16%, the “Total Cell Count” value [4] was 94 and the “Population Apoptotic (%)” value [5] was 72%. The “Population Fragmented Nuclei (%)” value [5] was 28%, the “Population Healthy Nuclei (%)” value [5] was 54% and the “Population Hoechst High Intensity Objects (%)” value [5] was 30%. The “Population Mitochondria Different-Phenotype (%)” value [5] was 22%, the “Population Mitotic Cells (%)” value [5] was 28% and the “Population Normal (%)” value [5] was 69%. For the same compound, the “Population Pyknosed Nuclei (%)” value [5] was 17%, the “Population Tubulin-Different-Phenotype (%)” value [5] was 46% and the “Total Cell Count” value [5] was 210. The “Population Apoptotic (%)” value [6] was 100%, the “Population Fragmented Nuclei (%)” value [6] was 51% and the “Population Healthy Nuclei (%)” value [6] was 40%. The “Population Hoechst High Intensity Objects (%)” value [6] was 57%, the “Population Membrane Permeable-Phenotype (%)” value [6] was 5% and the “Population Mitochondria Different-Phenotype (%)” value [6] was 16%. For the same compound, the “Population Mitotic Cells (%)” value [6] was 0%, the “Population Normal (%)” value [6] was 42% and the “Population Pyknosed Nuclei (%)” value [6] was 8%. For the same compound, the “Population Tubulin-Different-Phenotype (%)” value [6] was 16%, the “Total Cell Count” value [6] was 106 and the “Population Apoptotic (%)” value [7] was 58%. The “Population Fragmented Nuclei (%)” value [7] was 32%, the “Population Healthy Nuclei (%)” value [7] was 50% and the “Population Hoechst High Intensity Objects (%)” value [7] was 18%. The “Population Membrane Permeable-Phenotype (%)” value [7] was 6%, the “Population Mitochondria Different-Phenotype (%)” value [7] was 2% and the “Population Mitotic Cells (%)” value [7] was 41%. The “Population Normal (%)” value [7] was 81%, the “Population Pyknosed Nuclei (%)” value [7] was 17% and the “Population Tubulin-Different-Phenotype (%)” value [7] was 3%. For the same compound, the “Total Cell Count” value [7] was 249, the “Population Apoptotic (%)” value [8] was 33% and the “Population Fragmented Nuclei (%)” value [8] was 53%. For the same compound, the “Population Healthy Nuclei (%)” value [8] was 36%, the “Population Hoechst High Intensity Objects (%)” value [8] was 30% and the “Population Membrane Permeable-Phenotype (%)” value [8] was 21%. For the same compound, the “Population Mitochondria Different-Phenotype (%)” value [8] was 13%, the “Population Mitotic Cells (%)” value [8] was 66% and the “Population Normal (%)” value [8] was 69%. For the same compound, the “Population Pyknosed Nuclei (%)” value [8] was 9%, the “Population Tubulin-Different-Phenotype (%)” value [8] was 17% and the “Total Cell Count” value [8] was 91.
